Measurements reported in ChEMBL document CHEMBL1125291, “New 8-(trifluoromethyl)-substituted quinolones. The benefits of the 8-fluoro group with reduced phototoxic risk” (1992).
≈ marks a conversion by molar mass, not a printed value.

Organism: Mus musculus
Assay: Dose which has no effect to induce phototoxic reaction in 50% of mice by probit method.
Type: functional
Conditions: not given

Structure (SMILES)	No effect dose
NC1CCCN(c2c(F)cc3c(=O)c(C(=O)O)cn(C4CC4)c3c2F)C1 (centres undefined)	100 mg/kg
CCNCC1CCN(c2c(F)cc3c(=O)c(C(=O)O)cn(C4CC4)c3c2C(F)(F)F)C1 (centres undefined)	100 mg/kg

Test system: Pseudomonas aeruginosa
Assay: Minimum inhibitory concentration (MIC) against gram negative bacteria Pseudomonas aeruginosa UI-18.
Type: functional
Conditions: Pseudomonas aeruginosa; read-out: MIC
Procedure, shortened: (§1)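 MICs were determined by standard broth microtitration against 11 Gram-positive and Gram-negative organisms, in µg/mL. Values come from duplicate or triplicate experiments and are accurate to ±50%.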

Structure (SMILES)	MIC
NC1CCCN(c2c(F)cc3c(=O)c(C(=O)O)cn(C4CC4)c3c2F)C1 (centres undefined)	0.2 µg/mL (≈ 0.55 µM)
CCNCC1CCN(c2c(F)cc3c(=O)c(C(=O)O)cn(C4CC4)c3c2C(F)(F)F)C1 (centres undefined)	6.3 µg/mL (≈ 14.3 µM)

Test system: Klebsiella pneumoniae
Assay: Minimum inhibitory concentration (MIC) against gram negative bacteria Klebsiella pneumoniae MGH-2.
Type: functional
Conditions: Klebsiella pneumoniae; read-out: MIC
Procedure, shortened: as §1

Structure (SMILES)	MIC
NC1CCCN(c2c(F)cc3c(=O)c(C(=O)O)cn(C4CC4)c3c2F)C1 (centres undefined)	0.2 µg/mL (≈ 0.55 µM)
CCNCC1CCN(c2c(F)cc3c(=O)c(C(=O)O)cn(C4CC4)c3c2C(F)(F)F)C1 (centres undefined)	0.8 µg/mL (≈ 1.81 µM)

Organism: Mus musculus
Assay: Number of mice which show positive phototoxic reaction in 5 mice
Type: functional
Conditions: not given

Structure (SMILES)	No. of pos rxns
CCNCC1CCN(c2c(F)cc3c(=O)c(C(=O)O)cn(C4CC4)c3c2C(F)(F)F)C1 (centres undefined)	0

Test system: Streptococcus pyogenes
Assay: Minimum inhibitory concentration (MIC) against gram positive bacteria Streptococcus pyogenes C-203.
Type: functional
Conditions: Streptococcus pyogenes; read-out: MIC
Procedure, shortened: as §1

Structure (SMILES)	MIC
NC1CCCN(c2c(F)cc3c(=O)c(C(=O)O)cn(C4CC4)c3c2F)C1 (centres undefined)	0.1 µg/mL (≈ 0.275 µM)
CCNCC1CCN(c2c(F)cc3c(=O)c(C(=O)O)cn(C4CC4)c3c2C(F)(F)F)C1 (centres undefined)	0.05 µg/mL (≈ 0.113 µM)

Test system: Pseudomonas aeruginosa
Assay: In vivo efficacy (s.c.) against Pseudomonas aeruginosa in mouse protection test
Type: functional
Conditions: Pseudomonas aeruginosa, sc; read-out: PD50
Procedure, shortened: (§2)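 Acute lethal systemic infections in female Charles River CD-1 mice. A single dose was given at challenge, orally by gavage or by subcutaneous injection. PD50 (median protective dose, mg/kg) was determined.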

Structure (SMILES)	ED50
CCNCC1CCN(c2c(F)cc3c(=O)c(C(=O)O)cn(C4CC4)c3c2C(F)(F)F)C1 (centres undefined)	46 mg/kg

Organism: Mus musculus
Assay: Days of the first positive reaction in […] mice.
Type: functional
Conditions: not given
Procedure, shortened: (§3)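 Phototoxic skin reaction test in depilated female CD-1 mice. A single oral dose (gavage) or subcutaneous dose was given, followed 1 h later by 3 h of UVA exposure (320–400 nm). The regimen was repeated for up to 4 consecutive days, with initial doses of 30, 100 and 300 mg/kg. PTD50 was derived by the probit method. The first day of positive reaction and the no-effect dose were taken from the raw data.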

Structure (SMILES)	Day of first positve reaction
NC1CCCN(c2c(F)cc3c(=O)c(C(=O)O)cn(C4CC4)c3c2F)C1 (centres undefined)	0
CCNCC1CCN(c2c(F)cc3c(=O)c(C(=O)O)cn(C4CC4)c3c2C(F)(F)F)C1 (centres undefined)	0

Test system: Escherichia coli
Assay: In vivo efficacy in mouse protection test in Escherichia coli Vogel administered by subcutaneous injection.
Type: functional
Conditions: Escherichia coli, sc; read-out: PD50
Procedure, shortened: as §2

Structure (SMILES)	ED50
NC1CCCN(c2c(F)cc3c(=O)c(C(=O)O)cn(C4CC4)c3c2F)C1 (centres undefined)	1.4 mg/kg
CCNCC1CCN(c2c(F)cc3c(=O)c(C(=O)O)cn(C4CC4)c3c2C(F)(F)F)C1 (centres undefined)	1.7 mg/kg

Test system: Escherichia coli
Assay: In vivo efficacy in mouse protection test in Escherichia coli Vogel dose administered orally by gavage.
Type: functional
Conditions: Escherichia coli, po; read-out: PD50
Procedure, shortened: as §2

Structure (SMILES)	ED50
NC1CCCN(c2c(F)cc3c(=O)c(C(=O)O)cn(C4CC4)c3c2F)C1 (centres undefined)	4.7 mg/kg
CCNCC1CCN(c2c(F)cc3c(=O)c(C(=O)O)cn(C4CC4)c3c2C(F)(F)F)C1 (centres undefined)	5.3 mg/kg

Test system: Escherichia coli
Assay: Minimum inhibitory concentration (MIC) against gram negative bacteria Escherichia coli Vogel.
Type: functional
Conditions: Escherichia coli; read-out: MIC
Procedure, shortened: as §1

Structure (SMILES)	MIC
NC1CCCN(c2c(F)cc3c(=O)c(C(=O)O)cn(C4CC4)c3c2F)C1 (centres undefined)	0.2 µg/mL (≈ 0.55 µM)
CCNCC1CCN(c2c(F)cc3c(=O)c(C(=O)O)cn(C4CC4)c3c2C(F)(F)F)C1 (centres undefined)	0.4 µg/mL (≈ 0.906 µM)

Test system: Streptococcus pneumoniae
Assay: In vivo efficacy (orally) against Streptococcus pneumoniae SV-1 in mouse protection test
Type: functional
Conditions: Streptococcus pneumoniae, po; read-out: PD50
Procedure, shortened: as §2

Structure (SMILES)	ED50
CCNCC1CCN(c2c(F)cc3c(=O)c(C(=O)O)cn(C4CC4)c3c2C(F)(F)F)C1 (centres undefined)	1.4 mg/kg

Test system: Staphylococcus aureus
Assay: Minimum inhibitory concentration (MIC) against gram positive bacteria Staphylococcus aureus UC-76.
Type: functional
Conditions: Staphylococcus aureus; read-out: MIC
Procedure, shortened: as §1

Structure (SMILES)	MIC
NC1CCCN(c2c(F)cc3c(=O)c(C(=O)O)cn(C4CC4)c3c2F)C1 (centres undefined)	0.025 µg/mL (≈ 0.0688 µM)
CCNCC1CCN(c2c(F)cc3c(=O)c(C(=O)O)cn(C4CC4)c3c2C(F)(F)F)C1 (centres undefined)	0.013 µg/mL (≈ 0.0295 µM)

Test system: not listed separately
Assay: Minimum inhibitory concentration (MIC) against gram negative bacteria Prot. rettgeri M-1771.
Type: functional, Providencia rettgeri
Conditions: Providencia rettgeri; read-out: MIC
Procedure, shortened: as §1

Structure (SMILES)	MIC
NC1CCCN(c2c(F)cc3c(=O)c(C(=O)O)cn(C4CC4)c3c2F)C1 (centres undefined)	0.2 µg/mL (≈ 0.55 µM)
CCNCC1CCN(c2c(F)cc3c(=O)c(C(=O)O)cn(C4CC4)c3c2C(F)(F)F)C1 (centres undefined)	1.6 µg/mL (≈ 3.62 µM)

Test system: Mus musculus
Assay: Maximum tolerance dose was measured for phototoxic skin reaction by po administration
Type: functional
Conditions: not given

Structure (SMILES)	MTD
NC1CCCN(c2c(F)cc3c(=O)c(C(=O)O)cn(C4CC4)c3c2F)C1 (centres undefined)	100 mg/kg
CCNCC1CCN(c2c(F)cc3c(=O)c(C(=O)O)cn(C4CC4)c3c2C(F)(F)F)C1 (centres undefined)	100 mg/kg

Test system: Pseudomonas aeruginosa
Assay: In vivo efficacy (orally) against Pseudomonas aeruginosa in mouse protection test
Type: functional
Conditions: Pseudomonas aeruginosa, po; read-out: PD50
Procedure, shortened: as §2

Structure (SMILES)	ED50
CCNCC1CCN(c2c(F)cc3c(=O)c(C(=O)O)cn(C4CC4)c3c2C(F)(F)F)C1 (centres undefined)	93 mg/kg

Test system: Enterococcus faecalis
Assay: Minimum inhibitory concentration (MIC) against gram positive bacteria Streptococcus faecalis MGH-2.
Type: functional
Conditions: Enterococcus faecalis; read-out: MIC
Procedure, shortened: as §1

Structure (SMILES)	MIC
NC1CCCN(c2c(F)cc3c(=O)c(C(=O)O)cn(C4CC4)c3c2F)C1 (centres undefined)	0.1 µg/mL (≈ 0.275 µM)
CCNCC1CCN(c2c(F)cc3c(=O)c(C(=O)O)cn(C4CC4)c3c2C(F)(F)F)C1 (centres undefined)	0.1 µg/mL (≈ 0.227 µM)

Test system: Staphylococcus aureus
Assay: Minimum inhibitory concentration (MIC) against gram positive bacteria Staphylococcus aureus H-228.
Type: functional
Conditions: Staphylococcus aureus; read-out: MIC
Procedure, shortened: as §1

Structure (SMILES)	MIC
NC1CCCN(c2c(F)cc3c(=O)c(C(=O)O)cn(C4CC4)c3c2F)C1 (centres undefined)	0.1 µg/mL (≈ 0.275 µM)
CCNCC1CCN(c2c(F)cc3c(=O)c(C(=O)O)cn(C4CC4)c3c2C(F)(F)F)C1 (centres undefined)	0.05 µg/mL (≈ 0.113 µM)

Test system: Streptococcus pyogenes
Assay: In vivo efficacy (orally) against Streptococcus pyogenes C-203 in mouse protection test
Type: functional
Conditions: Streptococcus pyogenes, po; read-out: PD50
Procedure, shortened: as §2

Structure (SMILES)	ED50
NC1CCCN(c2c(F)cc3c(=O)c(C(=O)O)cn(C4CC4)c3c2F)C1 (centres undefined)	32 mg/kg
CCNCC1CCN(c2c(F)cc3c(=O)c(C(=O)O)cn(C4CC4)c3c2C(F)(F)F)C1 (centres undefined)	1.6 mg/kg

Test system: Streptococcus pneumoniae
Assay: In vivo efficacy (s.c.) against Streptococcus pneumoniae SV-1 in mouse protection test
Type: functional
Conditions: Streptococcus pneumoniae, sc; read-out: PD50
Procedure, shortened: as §2

Structure (SMILES)	ED50
CCNCC1CCN(c2c(F)cc3c(=O)c(C(=O)O)cn(C4CC4)c3c2C(F)(F)F)C1 (centres undefined)	0.9 mg/kg

Test system: Streptococcus pyogenes
Assay: In vivo efficacy (s.c.) against Streptococcus pyogenes C-203 in mouse protection test
Type: functional
Conditions: Streptococcus pyogenes, sc; read-out: PD50
Procedure, shortened: as §2

Structure (SMILES)	ED50
NC1CCCN(c2c(F)cc3c(=O)c(C(=O)O)cn(C4CC4)c3c2F)C1 (centres undefined)	3.4 mg/kg
CCNCC1CCN(c2c(F)cc3c(=O)c(C(=O)O)cn(C4CC4)c3c2C(F)(F)F)C1 (centres undefined)	1.1 mg/kg

Organism: Mus musculus
Assay: Dose required to induce phototoxic reaction in 50% of mice by probit method at different dosage forms.
Type: functional
Conditions: not given

Structure (SMILES)	PTD50
NC1CCCN(c2c(F)cc3c(=O)c(C(=O)O)cn(C4CC4)c3c2F)C1 (centres undefined)	>100 mg/kg
CCNCC1CCN(c2c(F)cc3c(=O)c(C(=O)O)cn(C4CC4)c3c2C(F)(F)F)C1 (centres undefined)	>100 mg/kg

Test system: Enterobacter cloacae
Assay: Minimum inhibitory concentration (MIC) against gram negative bacteria Enterobacter cloacae MA-2646.
Type: functional
Conditions: not given

Structure (SMILES)	MIC
NC1CCCN(c2c(F)cc3c(=O)c(C(=O)O)cn(C4CC4)c3c2F)C1 (centres undefined)	0.2 µg/mL (≈ 0.55 µM)
CCNCC1CCN(c2c(F)cc3c(=O)c(C(=O)O)cn(C4CC4)c3c2C(F)(F)F)C1 (centres undefined)	0.4 µg/mL (≈ 0.906 µM)

Organism: Mus musculus
Assay: Number of mice which show positive phototoxic reaction.
Type: functional
Conditions: not given
Procedure, shortened: as §3

Structure (SMILES)	No. of pos rxns
NC1CCCN(c2c(F)cc3c(=O)c(C(=O)O)cn(C4CC4)c3c2F)C1 (centres undefined)	0

Test system: Escherichia coli
Assay: Minimum inhibitory concentration (MIC) against gram negative bacteria Escherichia coli H-560.
Type: functional
Conditions: Escherichia coli; read-out: MIC
Procedure, shortened: as §1

Structure (SMILES)	MIC
NC1CCCN(c2c(F)cc3c(=O)c(C(=O)O)cn(C4CC4)c3c2F)C1 (centres undefined)	0.2 µg/mL (≈ 0.55 µM)
CCNCC1CCN(c2c(F)cc3c(=O)c(C(=O)O)cn(C4CC4)c3c2C(F)(F)F)C1 (centres undefined)	0.2 µg/mL (≈ 0.453 µM)

Test system: Streptococcus pneumoniae
Assay: Minimum inhibitory concentration (MIC) against gram positive bacteria Streptococcus pneumoniae SV-1.
Type: functional
Conditions: Streptococcus pneumoniae; read-out: MIC
Procedure, shortened: as §1

Structure (SMILES)	MIC
NC1CCCN(c2c(F)cc3c(=O)c(C(=O)O)cn(C4CC4)c3c2F)C1 (centres undefined)	0.1 µg/mL (≈ 0.275 µM)
CCNCC1CCN(c2c(F)cc3c(=O)c(C(=O)O)cn(C4CC4)c3c2C(F)(F)F)C1 (centres undefined)	0.05 µg/mL (≈ 0.113 µM)
